Compounds with a hit are over-represented: about 4.7% of the library has one in this group of screens.
RGS4 block = RGS4 inhibitors, primary screen, cell-based, HEK293 M3R inducible RGS4, calcium flux. Regulator of G-protein signaling 4 (Homo sapiens), P49798. B-score at 10 µM. AID 463165, 2010. Fluo-4 calcium flux; hits give high values; triggered by carbachol at its EC20. 310,000 tested, 0.45% active;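 active = B-score, a plate-corrected calcium signal, over three deviations above library mean, with baseline fluorescence within five deviations of library mean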;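 also: RGS4 expression induced by doxycycline in cells with stable M3 receptor; B-score is computed from the integrated fluorescence ratio over baseline after carbachol; higher B-score means a larger calcium signal and so more RGS4 inhibition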
KCC2 mod = KCC2 cotransporter modulators, thallium flux, primary screen, cell-based, HEK293 KCC2, FluoZin-2 fluorescence, MLSMR; Solute carrier family 12 member 5 (Homo sapiens), Q9H2X9; KCC2 cells, thallium flux FluoZin-2 fluorescence; B-score of Tl+ flux slope (higher = more flux/activation; lower = inhibition) at 10 µM; 190,000 tested, 2.2% active;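 active = thallium flux slope and its plate-corrected score both differing from the plate sample mean at a set confidence after two filtering rounds, in either direction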;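 also: slope of fluorescence scaled to starting intensity during 10 to 20 s after thallium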
RGS4 act = RGS4 potentiators or activators, primary screen, cell-based, HEK293 M3R inducible RGS4, calcium flux; carbachol calcium flux Fluo4; hits give low values; B-score at 10 µM; 310,000 tested, 0.92% active;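 active = B-score of the integrated calcium signal more than 4 SD below the library mean, with starting fluorescence not abnormally high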;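 also: negative B-score means reduced calcium response which marks RGS4 activation or potentiation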
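System: HEK293 FlpIn-TREx cells, stable M3R, doxycycline-inducible RGS4. Timing: overnight RGS4 induction, 30 min dye load 37 °C, 20 min compound RT. Also added: carbachol, ECmax concentration. Measured by: Fluo4 fluorescence kinetic imaging of calcium. Evaluation: integrated calcium ratio converted to B score.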
MrgX1 antag = antagonists of human MrgX1 receptor, primary screen, HEK293 cells, Fluo-4 calcium flux; AID 588676, 2011; 310,000 tested, 1.3% active; B-score at 10 µM; BAM8-22 antagonism; hits give low values;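 active = calcium-response B-score plate-corrected more than 3 library SD below zero, starting fluorescence within 5 deviations, no agonist response on first addition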;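 also: peak minus trough fluorescence over baseline after final BAM8-22 challenge near maximal dose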
MrgX1 PAM = positive allosteric modulators of MrgX1, primary screen, HEK293 cells, Fluo-4 calcium flux | B-score at 10 µM | AID 588675, 2011 | Mas-related G-protein coupled receptor member X1 (Homo sapiens), Q96LB2 | FDSS; hits give high values | 310,000 tested, 0.63% active;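 active = plate-corrected calcium response at least 3 library SD above typical, normal starting fluorescence, not activating the receptor alone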;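 also: compound read alongside a low EC10 to EC30 dose of BAM8-22 agonist; peak minus trough fluorescence over baseline measured at the second addition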
MrgX1 ag = agonists of human MrgX1 receptor, primary screen, HEK293 cells, Fluo-4 calcium flux; B-score at 10 µM; Mas-related G-protein coupled receptor member X1 (Homo sapiens), Q96LB2; Fluo-4 calcium fluorescence, agonist mode; hits give high values; 310,000 tested, 0.44% active;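 active = calcium response B-score plate-corrected fluorescence ratio at least 3 library SD, with starting fluorescence B-score inside 5 SD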
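Test system: HEK293 cells stably expressing human MrgX1 receptor; Input: fifteen thousand cells per well; Dosing: compound delivered in addition one of three; Schedule: overnight seeding, then 1 h dark dye loading; Technique: Fluo-4 NW calcium fluorescence; Measure: B-scored fluorescence response ratio; Controls: positive and negative controls per plate.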
MrgX1 allo conf = MrgX1 positive allosteric modulators, duplicate retest, confirmation, HEK293 cells, Fluo-4 calcium flux. Fluo-4 calcium fluorescence, FDSS. activation (ratio percentage), % at 10 µM. shares compounds with MrgX1 PAM. 1,200 tested, 13% active. AID 602413, 2012;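 active = ratio at least 3 SD above the weak peptide control, stable starting fluorescence, no direct agonism earlier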;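 also: compound followed by low BAM8-22 agonist challenge near EC20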
MrgX1 antag conf = MrgX1 receptor antagonists, duplicate retest, confirmation, HEK293 cells, Fluo-4 calcium flux. shares compounds with MrgX1 antag. BAM8-22 calcium flux; hits give low values. remaining BAM8-22 calcium response % of control (hits give low values), % at 10 µM. 2,300 tested, 19% active. AID 602420, 2012;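 active = remaining agonist calcium response no higher than 100% minus 3 SD of agonist-only control wells, with starting fluorescence near control levels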;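 also: agonist BAM8-22 given at a near maximal EC90 to ECmax level; peak minus minimum fluorescence divided by baseline after agonist addition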
HEK293 Ca flux = nonspecific calcium signal in parental HEK293, confirmation, counter-screen for MrgX1 antagonist project, parental HEK293 cells, Fluo-4 calcium flux; shares compounds with MrgX1 antag; Fluo-4 calcium fluorescence, FDSS; fluorescence ratio F(max-min)/F0 at 10 µM; 4,000 tested, 2% active; AID 624111, 2012;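 active = duplicate-averaged calcium fluorescence ratio at least three times the standard deviation of buffer wells, a nonspecific response in parental cells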
HEK293 Ca counter = calcium response in parental HEK293 cells, primary screen, counter-screen for MrgX1 allosteric activator project, cell-based, Fluo-4 calcium flux, duplicate; shares compounds with MrgX1 antag; Fluo-4 fluorescence ratio; hits give high values; fluorescence ratio F(max-min)/F0 at 10 µM; 4,000 tested, 0.4% active; AID 624114, 2012;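 active = calcium fluorescence ratio, averaged over duplicates, at least 3 SD of the buffer-well ratio, meaning a nonspecific response in receptor-free cells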;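 also: untransfected parental HEK293 lacking MrgX1 used as counterscreen for MrgX1 allosteric activators; fluorescence change taken during the second addition on a kinetic imager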
HEK293 Ca cntr2 = calcium response in parental HEK293 cells, primary screen, counter-screen for MrgX1 agonist project, cell-based, Fluo-4 calcium flux, duplicate, agonist mode. shares compounds with MrgX1 antag. Fluo-4 calcium fluorescence (FDSS); hits give high values. fluorescence ratio F(max-min)/F0 at 10 µM. 4,000 tested, 8.7% active. AID 624115, 2012;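 active = calcium fluorescence ratio at least three times the spread of buffer wells, meaning a non-specific response in parental cells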
Large screens that a line does not name were inactive (follow-up assays come after a bar, where shown).

CC(C)Sc1nnc(OC(=O)N(C)C)n1-c1ccccc1	none
CC1(C)CN=C(NCc2ccccc2)S1	MrgX1 PAM 6.44 (no result: KCC2 mod) | MrgX1 allo conf inactive | HEK293 Ca flux inactive | HEK293 Ca counter inactive | HEK293 Ca cntr2 inactive
CCCCOc1nc2ccccc2c(=O)n1-c1ccccc1	MrgX1 PAM 9.22 | MrgX1 allo conf inactive | HEK293 Ca flux inactive | HEK293 Ca counter inactive | HEK293 Ca cntr2 47.6
C[CH2][Hg][S]c1ccccc1C(=O)O	MrgX1 PAM 6.51 (no result: RGS4 block, KCC2 mod, RGS4 act) | MrgX1 allo conf inactive | HEK293 Ca flux inactive | HEK293 Ca counter inactive | HEK293 Ca cntr2 inactive
Cc1ccc(-n2c(C)nc3ccccc3c2=O)cc1C	MrgX1 PAM 7.66 | MrgX1 allo conf 13.0% | HEK293 Ca flux inactive | HEK293 Ca counter inactive | HEK293 Ca cntr2 inactive
CC(C)COC(=O)c1ccccc1C(=O)OCC(C)C	none
C[C@]12CCC(=O)CC1CCC1C2CC[C@]2(C)C(OC(=O)CCC(=O)O)CCC12 (stereo partly specified)	none (no result: KCC2 mod)
FC(F)(F)c1cccc(-n2nnnc2C2(N3CCOCC3)CCCCC2)c1	MrgX1 antag -5.13 | MrgX1 antag conf inactive | HEK293 Ca flux inactive | HEK293 Ca counter inactive | HEK293 Ca cntr2 inactive
O=[N+]([O-])/C=C1/NCCN1Cc1ccc(Cl)nc1	none (no result: KCC2 mod)
COc1ccccc1-n1c(-c2ccoc2)nc2ccccc2c1=O	MrgX1 antag -4.73 (no result: KCC2 mod) | MrgX1 antag conf inactive | HEK293 Ca flux inactive | HEK293 Ca counter inactive | HEK293 Ca cntr2 inactive
Cc1cccn2c(=O)c3cc(C(=O)N4CCC5(CC4)OCCO5)n(C)c3nc12	MrgX1 antag -4.7 (no result: KCC2 mod) | MrgX1 antag conf inactive | HEK293 Ca flux inactive | HEK293 Ca counter inactive | HEK293 Ca cntr2 inactive
NC(CC(=O)O)C1CCCCC1 (stereo unspecified)	MrgX1 antag -7.05 | MrgX1 antag conf inactive | HEK293 Ca flux inactive | HEK293 Ca counter inactive | HEK293 Ca cntr2 inactive
COc1ccc(C(=O)c2nc3ccccc3n2C(C)C)cc1	MrgX1 PAM 6.47 | MrgX1 allo conf inactive | HEK293 Ca flux inactive | HEK293 Ca counter inactive | HEK293 Ca cntr2 inactive
c1ccc(C2CN3CCC2CC3)cc1 (stereo unspecified)	none
CC(N)Cc1c[nH]c2ccc(Cl)cc12 (stereo unspecified)	none
CCOC(=O)C1=C(N)Oc2cc(C)oc(=O)c2C12C(=O)N1c3c(cccc32)C(C)=CC1(C)C (stereo unspecified)	MrgX1 PAM 9.25 | MrgX1 allo conf inactive | HEK293 Ca flux inactive | HEK293 Ca counter inactive | HEK293 Ca cntr2 86.8
O=C(c1cccn2c(=O)c3cc(Br)ccc3nc12)N1CCC2(CC1)OCCO2	none
CSc1nnc(OC(=O)N(C)C)n1-c1ccc(Cl)cc1	none
COc1ccc(C(=O)c2nc3ccccc3n2C(C)C)cc1OC	none (no result: KCC2 mod)
N#CC1=C(N)Oc2cc(O)ccc2C1c1ccc2c(c1)OCO2 (stereo unspecified)	none
COc1nc2ccccc2c(=O)n1-c1ccc(Cl)cc1	MrgX1 PAM 11.8 | MrgX1 allo conf inactive | HEK293 Ca flux inactive | HEK293 Ca counter inactive | HEK293 Ca cntr2 inactive
O=C(O)C1CN2CCC1CC2 (stereo unspecified)	MrgX1 antag -8.04 | MrgX1 antag conf inactive | HEK293 Ca flux inactive | HEK293 Ca counter inactive | HEK293 Ca cntr2 inactive
COc1nc2ccccc2c(=O)n1-c1ccc(C)cc1	MrgX1 PAM 17.8 | MrgX1 allo conf inactive | HEK293 Ca flux inactive | HEK293 Ca counter inactive | HEK293 Ca cntr2 inactive
CCCc1nc2ccccc2c(=O)n1-c1ccc(OC)cc1	none
Cc1ncc([N+](=O)[O-])n1CCOC(N)=O	none
CC(C)(C)c1ccc(O)c(CN2CCN(c3ccccc3)CC2)c1	MrgX1 antag -9.33 (no result: KCC2 mod) | MrgX1 antag conf inactive | HEK293 Ca flux inactive | HEK293 Ca counter inactive | HEK293 Ca cntr2 inactive
COc1ccc(-n2c(-c3ccc(C)cc3)nc3ccccc3c2=O)cc1	none
CCC1(c2cccc(O)c2)CCCCN(C)C1 (stereo unspecified)	none (no result: RGS4 block, KCC2 mod, RGS4 act)
Clc1ccc2[nH]c3c(c2c1)CCNC3	MrgX1 antag -5.44 (no result: KCC2 mod) | MrgX1 antag conf inactive | HEK293 Ca flux inactive | HEK293 Ca counter inactive | HEK293 Ca cntr2 inactive
CCN1C(=O)CC(c2cccnc2)=Nc2ccccc21	MrgX1 PAM 6.44 (no result: KCC2 mod) | MrgX1 allo conf inactive | HEK293 Ca flux inactive | HEK293 Ca counter inactive | HEK293 Ca cntr2 inactive
CCc1ccc(-n2c(O)c(/C=N/N3CCCCC3c3cccnc3)c(=O)[nH]c2=O)cc1 (stereo unspecified)	MrgX1 antag -10.7 | MrgX1 antag conf inactive | HEK293 Ca flux inactive | HEK293 Ca counter inactive | HEK293 Ca cntr2 inactive
Cn1c(O)c(Cc2ccc(OCc3ccccc3)cc2)c(=O)n(C)c1=O	none (no result: KCC2 mod)
CCCCCn1c(=O)c(C(=O)NCCc2ccccc2)c(O)c2ccccc21	MrgX1 antag -8.18, MrgX1 PAM 7.62 (no result: KCC2 mod) | MrgX1 allo conf inactive | MrgX1 antag conf inactive | HEK293 Ca flux inactive | HEK293 Ca counter inactive | HEK293 Ca cntr2 inactive
C=CCN1CCc2cccc3c2[C@H]1Cc1ccc(O)c(O)c1-3	MrgX1 PAM 8.14 (no result: KCC2 mod) | MrgX1 allo conf inactive | HEK293 Ca flux inactive | HEK293 Ca counter inactive | HEK293 Ca cntr2 inactive
Cn1c(O)c(C=NCCN2CCN(C(=O)Nc3ccccc3)CC2)c(=O)n(C)c1=O	none
